Source: PubChem (Johns Hopkins Ion Channel Center)
The list is not random: actives were taken first. Their share in the collection is about 2.3%.
TRPC4 agonist – activators of mouse TRPC4 channel, primary screen, Fluo4 calcium, HEK293 TRPC4beta/mu-opioid cells; AID 2237, 2010; actives 0.49% (n = 310,000); Short transient receptor potential channel 4 (Mus musculus), Q9QUQ5; Fluo4 calcium fluorescence; hits give high values; B-score at 10 µM;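 active = B-score above 5 SD of library B-scores, and initial fluorescence ratio not above library mean plus 5 SD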;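 also: positive B-score marks a calcium rise read as TRPC4 activation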
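system = HEK293 cells stably co-expressing mouse TRPC4beta and mu-opioid receptor | schedule = Fluo4 dye loading 45 min at room temperature, 110 s recording | measure = B-scored integrated calcium fluorescence ratio | signal = Fluo4 calcium-sensitive dye fluorescence, kinetic, 1 Hz baseline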
TRPC6 inh – mouse TRPC6 channel inhibitors, primary screen, cell-based, HEK293, membrane potential dye; ACh-evoked depolarization; hits give low values; B-score at 10 µM; actives 1.1% (n = 310,000);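 active = B-score under library mean minus 3 SD, initial fluorescence not abnormally high, positive integrated signal ratio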;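 also: B-score derived from integrated fluorescence ratio over the kinetic read; more negative B-score means stronger inhibition of depolarization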
Target sequence (Q61143 whole entry, looked up): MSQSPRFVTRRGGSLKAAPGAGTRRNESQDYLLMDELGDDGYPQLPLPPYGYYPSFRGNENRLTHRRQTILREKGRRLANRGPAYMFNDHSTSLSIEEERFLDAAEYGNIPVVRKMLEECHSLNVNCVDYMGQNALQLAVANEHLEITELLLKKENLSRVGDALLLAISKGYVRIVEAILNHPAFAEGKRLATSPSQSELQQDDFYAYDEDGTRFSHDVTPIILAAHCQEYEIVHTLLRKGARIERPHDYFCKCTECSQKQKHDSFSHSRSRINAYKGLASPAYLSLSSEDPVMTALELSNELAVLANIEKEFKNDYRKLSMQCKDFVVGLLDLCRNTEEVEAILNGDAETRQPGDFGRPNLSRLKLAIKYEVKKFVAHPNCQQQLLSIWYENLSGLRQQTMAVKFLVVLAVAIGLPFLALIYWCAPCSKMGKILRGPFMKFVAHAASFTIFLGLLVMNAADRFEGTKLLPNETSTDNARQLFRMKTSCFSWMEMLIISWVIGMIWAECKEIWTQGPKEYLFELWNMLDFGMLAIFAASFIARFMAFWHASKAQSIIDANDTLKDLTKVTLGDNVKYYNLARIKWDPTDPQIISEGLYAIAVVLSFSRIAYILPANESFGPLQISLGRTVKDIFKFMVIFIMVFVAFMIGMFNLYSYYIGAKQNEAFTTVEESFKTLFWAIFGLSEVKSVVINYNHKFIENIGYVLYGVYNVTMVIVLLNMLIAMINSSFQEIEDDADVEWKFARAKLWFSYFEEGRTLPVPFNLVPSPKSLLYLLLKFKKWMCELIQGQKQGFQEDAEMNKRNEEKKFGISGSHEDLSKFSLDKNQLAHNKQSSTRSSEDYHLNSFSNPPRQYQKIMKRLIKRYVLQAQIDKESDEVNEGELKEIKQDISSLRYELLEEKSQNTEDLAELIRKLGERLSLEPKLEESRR
TRPC4 block – inhibitors of mouse TRPC4 channel, primary screen, Fluo4 calcium, HEK293 TRPC4beta/mu-opioid cells. DAMGO-evoked Fluo4 calcium flux; hits give low values. B-score at 10 µM. actives 0.39% (n = 300,000). AID 2247, 2010;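 active = B-score over 3 SD under the library average, no early fluorescence shift, positive overall ratio signal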
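System: stable TRPC4beta/mu-opioid receptor HEK293 cells; Dosing: single-point compound dosing; Measured by: Fluo4 Ca2+ flux fluorescence; Read-out basis: per-well B score of integrated baseline-normalized Fluo4 ratio.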
TRPC6 act – mouse TRPC6 channel activators, primary screen, cell-based, HEK293, membrane potential dye | HEK293-TRPC6 membrane potential dye fluorescence; hits give high values | B-score at 10 µM | actives 0.13% (n = 310,000) | AID 2550, 2010;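 active = B-score of the integrated fluorescence ratio above library mean plus 3 SD, and starting fluorescence ratio within library mean plus 5 SD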;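 also: higher score means more depolarization so channel activation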
TRPC4 potent – positive allosteric modulators of TRPC4, primary screen, cell-based, mouse TRPC4beta, HEK293 mu-opioid, Fluo-4 calcium. Short transient receptor potential channel 4 (Mus musculus), Q9QUQ5. DAMGO EC20, Fluo-4 Ca2+ flux; hits give high values. B-score at 10 µM. actives 0.42% (n = 310,000). AID 2227, 2009;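 active = B-score of calcium response area above 5 SD of library B-scores, with initial fluorescence ratio within 5 SD of library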;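 also: B-score of integrated fluorescence ratio over time as area under calcium response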
TRPC4 sel inh 2 – mouse TRPC4 off-target activity of TRPC6 inhibitors, second screen. AID 2776. HEK293 TRPC4/MOR, membrane potential dye fluorescence; channel activated by saturating DAMGO dose. shares compounds with TRPC6 inh. inhibition, % at 10 µM. actives 42% (n = 920);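 active = compounds whose fluorescence signal differed from control wells by over 3 SD, either direction, in both duplicate plates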
TRPC4 spec – mouse TRPC4 modulation by TRPC6 hits, confirmation, selectivity assay for TRPC6 inhibitor project, cell-based, HEK293 TRPC4/mu-opioid, membrane potential dye; shares compounds with TRPC6 inh; membrane potential fluorescence; activity change, negative = inhibition, % at 10 µM; actives 61% (n = 920); AID 2777, 2010;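 active = rise or fall in signal beyond 3 SD of buffer-only wells in both replicate plates, either sign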;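 also: integrated kinetic ratio of fluorescence range over baseline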
HEK293 MPD ctr 2-1 – nonspecific membrane potential effects, parental HEK293, confirmation, counter-screen for TRPC6 inhibitor project, cell-based, second counter screen. parental HEK293 membrane potential dye fluorescence; maximal acetylcholine challenge after compound addition. actives 31% (n = 920). shares compounds with TRPC6 inh. signal change vs control, % at 10 µM;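 active = membrane potential signal moving either way by over 3 SD of the maximum-effect control, in both duplicate plates, meaning non-specific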
HEK293 MPD ctr-1 – membrane potential modulation in parental HEK293, confirmation, counter-screen for TRPC6 inhibitor project, cell-based; shares compounds with TRPC6 inh; parental HEK293 membrane potential dye fluorescence; membrane potential signal change, % at 10 µM; actives 60% (n = 920);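 active = membrane potential signal shifting up or down by more than 3 SD of buffer-only wells, on both duplicate plates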
HEK293 MPD ctr-2 – parental HEK293 membrane potential modulation, confirmation, counter-screen for TRPC6 modulator project, cell-based | shares compounds with TRPC6 inh | membrane potential dye fluorescence | membrane potential signal change, % at 10 µM | actives 51% (n = 2,400);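 active = membrane potential signal moves up or down beyond 5 SD from buffer-only wells, on both duplicate plates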
HEK293 MPD ctr 2-2 – second check of TRPC6 modulator effects in parental HEK293 cells; membrane potential dye fluorescence; after compound, maximal acetylcholine stimulation; inhibition, % at 10 µM; shares compounds with TRPC6 inh; actives 14% (n = 2,400);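 active = membrane potential signal drops by more than 5 SD from the mean control signal, in both duplicate plates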;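 also: plate controls were acetylcholine ECmax control wells for no effect and buffer only wells for full effect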
TRPC4 ctr mod – TRPC4 modulation by TRPC6 hit compounds, confirmation, selectivity assay for TRPC6 modulator project, cell-based, HEK293 TRPC4/mu-opioid, membrane potential dye, mouse | actives 69% (n = 2,400) | membrane potential fluorescence | AID 488927, 2010 | percent change from control (negative = decrease, positive = increase), % at 10 µM | shares compounds with TRPC6 inh;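 active = membrane potential signal moved up or down beyond 5 SD of buffer control wells, in both duplicate plates, actives on both sides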;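 also: plate controls were assay buffer wells for no effect and DAMGO maximal-effect wells for full effect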
TRPC4/MOR inh 2 – mouse TRPC4 off-target activity of TRPC6 modulators, second screen; shares compounds with TRPC6 inh; HEK293 TRPC4/mu-opioid, membrane potential dye fluorescence; stimulated with maximal-effect DAMGO; inhibition, % at 10 µM; actives 55% (n = 2,400);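 active = drop in membrane potential signal beyond 5 SD of the control wells in both duplicate plates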;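 also: TRPC4 counter screen for TRPC6 hits run under conditions tuned for TRPC6 not TRPC4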
TRPC6 block conf – mouse TRPC6 channel inhibitors, confirmation, HEK293 cells, membrane potential dye, duplicate; inhibition, % at 10 µM; ACh-evoked depolarization; actives 43% (n = 3,300); shares compounds with TRPC6 inh; AID 488960, 2010;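 active = fluorescence ratio falls more than 5 SD below the full-stimulation control mean, in both duplicate runs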;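 also: integrated fluorescence ratio of peak minus minimum over baseline after agonist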
TRPC6 act conf – mouse TRPC6 channel activators, confirmation, HEK293 cells, membrane potential dye, duplicate; shares compounds with TRPC6 inh; HEK293-TRPC6 membrane potential dye fluorescence, FDSS; activation, % at 10 µM; actives 11% (n = 2,800); AID 488961, 2010;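 active = ratio signal rise beyond 5 SD above unstimulated control wells' mean, seen in both duplicate runs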;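 also: plate controls were buffer EC0 wells for no effect and acetylcholine ECmax response for full effect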
* = called active by the depositor.

For CC(C)=NNc1nc2sc3c(c2c(=O)[nH]1)CC(C)(C)OC3 the results were TRPC4 agonist inactive, TRPC6 inh inactive, TRPC4 block inactive, TRPC6 act inactive and TRPC4 potent inactive.
`CSCCC(NC(=O)/C(=C/c1ccco1)NC(=O)c1ccc(Br)o1)C(=O)O` (stereo unspecified) gave TRPC4 agonist inactive, TRPC6 inh inactive, TRPC4 block inactive, TRPC6 act inactive and TRPC4 potent inactive.
Screening COc1ccc(S(=O)(=O)N2CCCCCC2)cc1Br returned TRPC4 agonist inactive, TRPC6 inh -6.4*, TRPC4 block inactive, TRPC6 act inactive, TRPC4 potent inactive, HEK293 MPD ctr-2 inactive, HEK293 MPD ctr 2-2 inactive, TRPC4 ctr mod 9.0%*, TRPC4/MOR inh 2 inactive, TRPC6 block conf 46.5%* and TRPC6 act conf inactive.
Screening CCOCCN1CCN(C2c3ccccc3CSc3ccccc32)CC1 (stereo unspecified) returned TRPC4 agonist inactive, TRPC6 inh -8.33*, TRPC4 block inactive, TRPC6 act inactive, TRPC4 potent inactive, TRPC4 sel inh 2 72.0%*, TRPC4 spec 17.5%*, HEK293 MPD ctr 2-1 inactive, HEK293 MPD ctr-1 9.5%* and TRPC6 block conf inactive.
`Cc1cc(Nc2cccc(Br)c2)c2ccccc2n1` gave TRPC4 agonist inactive, TRPC6 inh inactive, TRPC4 block inactive, TRPC6 act inactive and TRPC4 potent inactive.
For CC(=O)Nc1sc(/C(C#N)=C/c2ccc(Cl)c(Cl)c2)nc1-c1ccc(C)cc1 the results were TRPC4 agonist inactive, TRPC6 inh inactive, TRPC4 block inactive, TRPC6 act 12.6*, TRPC4 potent inactive, HEK293 MPD ctr-2 254.5%*, HEK293 MPD ctr 2-2 inactive, TRPC4 ctr mod 45.5%*, TRPC4/MOR inh 2 inactive, TRPC6 block conf inactive and TRPC6 act conf 75.5%*.
For S=C(Nc1cccc(Cl)c1)N(CCCN1CCCC1)Cc1cccn1Cc1ccc(Cl)cc1 the results were TRPC4 agonist inactive, TRPC6 inh inactive, TRPC4 block inactive, TRPC6 act inactive and TRPC4 potent inactive.
For COc1cccc(OC)c1OCCNCC1COc2ccccc2O1 (stereo unspecified) the results were TRPC4 agonist inactive, TRPC6 inh -5.59*, TRPC4 block inactive, TRPC6 act inactive, TRPC4 potent inactive, HEK293 MPD ctr-2 144.0%*, HEK293 MPD ctr 2-2 inactive, TRPC4 ctr mod 27.0%*, TRPC4/MOR inh 2 38.5%* and TRPC6 block conf inactive.
Screening Cc1ccc2nc3ccc(N4CCCC4)nn3c(=O)c2c1 returned TRPC4 agonist inactive, TRPC6 inh -6.88*, TRPC4 block inactive, TRPC6 act inactive, TRPC4 potent inactive, TRPC4 sel inh 2 inactive, TRPC4 spec -24.8%*, HEK293 MPD ctr 2-1 41.5%*, HEK293 MPD ctr-1 -324.5%*, TRPC6 block conf inactive and TRPC6 act conf inactive.
For CCOC(=O)N1CCC(c2cc(=O)n3[nH]cc(C(=O)OC)c3n2)CC1 the results were TRPC4 agonist inactive, TRPC6 inh inactive, TRPC4 block inactive, TRPC6 act inactive and TRPC4 potent inactive.
`CCOCCCn1c(=N)c(C(N)=S)cc2c(=O)n3cccc(C)c3nc21` gave TRPC4 agonist inactive, TRPC6 inh -8.93*, TRPC4 block inactive, TRPC6 act inactive, TRPC4 potent inactive, TRPC4 sel inh 2 inactive, TRPC4 spec inactive, HEK293 MPD ctr 2-1 26.5%*, HEK293 MPD ctr-1 -196.5%*, TRPC6 block conf inactive and TRPC6 act conf inactive.
Cc1ccc(O)c(C(=O)c2cc(C#N)c(=O)n(-c3nccs3)c2)c1 was read as TRPC4 agonist inactive, TRPC6 inh inactive, TRPC4 block inactive, TRPC6 act 31.1*, TRPC4 potent inactive, HEK293 MPD ctr-2 435.0%*, HEK293 MPD ctr 2-2 inactive, TRPC4 ctr mod 164.5%*, TRPC4/MOR inh 2 58.0%*, TRPC6 block conf inactive and TRPC6 act conf 85.5%*.
Screening COc1ccc(CC(=O)Nc2ccccc2C(=O)N2CCOCC2)cc1 returned TRPC4 agonist inactive, TRPC6 inh inactive, TRPC4 block inactive, TRPC6 act inactive and TRPC4 potent inactive.
